Screening results: PubChem, Broad Institute
PGC1a acetyl up: raises PGC1a acetylation signal in U2OS cells; activation, % at 15.6 µM; AID 651723; U2OS PGC1a acetylation AlphaScreen, overnight; hit rate 0.21% among 350,000;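 active means every replicate reaching activation of at least 50%, whatever the mean replicate activation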;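 further: hits raise the AlphaScreen acetylation signal above neutral controls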
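Incubation: overnight compound treatment, 37 °C. System: U2OS cells transduced with flag-tagged PGC1a and GCN5 acetyltransferase. Detection: AlphaScreen lysate read. Compound: single-point compound dosing.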
A number is an active result; 0 = inactive. A selection follows.

SMILES	PGC1a acetyl up
CCc1cc(C=NC2CCCCC2)c(O)s1	60.6
COc1ccccc1NC(=O)c1ccc(NC(=O)CNC(=O)c2ccc(OC)c(OC)c2)cc1	71.1
COc1cc(/C=N/NC(=O)c2ccc(O)cc2)ccc1OCC(=O)Nc1cccc([N+](=O)[O-])c1	0
Nc1ccc2c(c1)C(=O)C(=O)c1ccccc1-2	0
Clc1ccc(Oc2cccc(/C=N/n3cnnc3)c2)cc1	0
Cn1c(SC2=CS(=O)(=O)c3ccccc32)nc2ccccc21	260
C=C1C(=O)O[C@H]2[C@H]1[C@@H](O)CC(=C)[C@@H]1CC(=O)[C@@H](C)[C@H]21	72
Cc1nnnn1/C(=C\c1ccccc1)C(=O)OCC(=O)Nc1cccc(S(=O)(=O)N(C)C)c1	96.4
O=C(N/N=C/c1ccc([N+](=O)[O-])o1)c1ccc(O)cc1	64.4
Cc1cc(C)n(C/C=C/Cn2nc(C)cc2C)n1	0
C[C@@H]1CN([C@H](C)CO)C(=O)c2cc(C#Cc3cccc(F)c3)cnc2O[C@H]1CN(C)CC1CCCC1	58
Cc1ccccc1S(=O)(=O)N[C@@H]1CC[C@@H](CCn2cc(Cc3ccccc3)nn2)O[C@H]1CO	0
CCn1nccc1C(=O)Nc1ccccc1OC	0
O=C(NC(=S)Nc1cc(Cl)ccc1O)c1cccc(Br)c1	0
c1ccc(Sc2ccccn2)cc1	0
Cc1ccc(S(=O)(=O)N(C)C[C@@H]2OCCCC[C@H](C)Oc3ccc(NS(C)(=O)=O)cc3C(=O)N([C@@H](C)CO)C[C@@H]2C)cc1	0
Cc1cc(C)nc(N2CCC(C(=O)NCc3ccco3)CC2)n1	0
CCc1ccc(S(=O)(=O)/N=C2\C=C(Nc3ccc(O)cc3)C(=O)c3ccccc32)cc1	0
CCc1ccc(N/C(SCc2ccccc2C)=C(/C#N)C(=O)NCc2ccco2)cc1	84
CC(C)NC(=S)N=Nc1c(O)[nH]c2ccc(C(C)C)cc12	0
CCOC(=O)C(=Cc1ccc(OCc2ccc([N+](=O)[O-])cc2)c(OC)c1)C(=O)OCC	0
CC1=CC=CC2=NC(=O)CC(C)(C(=O)N(CC(=O)NC3CCCC3)c3ccccc3C)N12 (configuration not stated)	54
Cc1cc(C=O)c(C)n1-c1ccc(NC2CCCC2)c([N+](=O)[O-])c1	0
CCN(CC)CCNC(=O)c1ccc2c(c1NCCO)C(=O)c1ccccc1C2=O	0
O=C(CCl)N=c1sccn1Cc1ccc(Cl)cc1Cl	0
SMILES	PGC1a acetyl up
CC(=O)c1cccc(NC(=S)NC(=O)c2ccc(Br)cc2)c1	0
COc1cc(OC)cc(C(=O)N[C@H](C(=O)OCC(=O)NC(=O)NC(C)(C)C)C(C)C)c1	0
COc1ccc(-c2cnc3c(c2)C(=O)N([C@H](C)CO)C[C@H](C)[C@H](CN(C)S(=O)(=O)c2cccs2)O3)cc1	0
CCn1c(C)c(C)c2cc(C(=O)NCCN3CCOCC3)ccc21	0
CN(c1ccccc1)S(=O)(=O)c1ccc(Cl)nc1	0
Cc1cc(N2CCN(C)CC2)ccc1NC(=O)c1c2c(nc3ccccc13)CCN(Cc1ccccc1)C2	0
O=C(NCc1cccnc1)/C(=C\c1ccc(-c2cccc(Cl)c2)o1)S(=O)(=O)c1ccccc1	76
CC1(C)CCC[C@]2(C)[C@H]3Cc4cc(O)ccc4O[C@]3(C)CC[C@@H]12	67
CCN(C(=O)CN1CCN(c2ccccc2O)CC1)c1c(N)n(Cc2ccccc2)c(=O)[nH]c1=O	0
O=C1C(c2ccccc2)C(c2ccccc2)NC(c2ccccc2)C1c1ccccc1 (configuration not stated)	55
O=S1(=O)CCC(N=Cc2ccc(-c3ccc(Cl)cc3)o2)C1 (configuration not stated)	0
C=CCc1ccc(OCCCCNC(C)CC)c(OC)c1 (configuration not stated)	0
Cc1nn(CC(=O)Nc2ccc(C(C)C)cc2)c(C)c1[N+](=O)[O-]	0
CCc1nnc(N/N=C/c2c(Cl)cccc2Cl)n1N	0
CC(=O)N(c1ccccc1)c1nnc(-c2cnc(C)cn2)s1	0
COc1ccc(S(=O)(=O)N2CCC(C(=O)N3CCC(C(N)=O)CC3)CC2)cc1Cl	0
CC(C)(C)c1ccc(O)c(O)c1	0
O=C(COc1ccc(Cl)cc1Cl)NCCCN1CCOCC1	0
CSc1nc2nccc(/C=C\c3ccccc3)n2n1	0
CC(C)(C)n1nnnc1CN(Cc1ccc(F)cc1)Cc1ccco1	92
COc1cccc(-c2cc(C(=O)NCCCn3ccnc3)no2)c1	80.2
C[C@H]1CN([C@@H](C)CO)C(=O)CCCn2nncc2CO[C@@H]1CN(C)C(=O)Nc1ccccc1	0
CCOc1ccc(CN2CCNC(=O)C2CC(=O)NCc2ccccn2)cc1 (configuration not stated)	0
O=C(CCCc1nc(-c2ccccc2Cl)no1)NCc1cccnc1	98
